In PubChem BioAssay:
The source made the active and inactive calls.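 How the source made its calls, unless noted: active means a full or partial loss of lipid-probe fluorescence in the fish gall bladder, intestine or both, judged by eye; inactive means no fluorescence loss, or compound toxic to the fish.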

How the values were obtained:
[1] = inhibitors of TNFa-induced NFkB p65 translocation, primary screen, imaging, HUVEC, MLSMR starter and 10KST1 sets (AID 438;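 active means inhibition above 20% together with a positive visual image hit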;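 further: compound added about 3h40 before a 20 min TNFalpha stimulation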;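 on inhibition: signal is the nuclear over cytoplasmic p65 intensity ratio per well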); conditions: HUVEC TNFa-induced p65 nuclear translocation; cell count: measured here: nuclei count (cytotoxicity indicator), at 2.08 µM; inhibition: at 2 µM, stronger effect = higher value, 0% TNFa-plus-vehicle, 100% no-TNFa wells
[2] = inhibitors of E-selectin induction by TNFa, primary screen, imaging, HUVEC, immunofluorescence, MLSMR starter and 10KST1 sets (AID 487;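 active means visually confirmed hit in the image check and inhibition above 20%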;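 on inhibition: signal is fraction of cell area covered by stained E-selectin grains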;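 on nuclei count: 100% = median nuclei count of all wells on the same plate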); conditions: HUVEC TNFalpha-induced E-selectin immunofluorescence imaging, at 2 µM; inhibition: stronger effect = higher value; nuclei count: measured here: cell number, toxicity
[3] = DUSP6 inhibitors restoring Erk phosphorylation by chemical complementation, primary imaging in DUSP6-transfected HeLa (AID 609;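 active means compounds giving at least 50% inhibition in the cell-based MKP-3 phosphatase rescue imaging test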;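 on inhibition: phospho-Erk level distribution per well compared with pooled transfected vehicle control wells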); conditions: HeLa MKP-3 transfected, phospho-Erk imaging KS statistic, at 10 µM, cells stimulated with TPA for 15 min
[4] = molecular target: Dual specificity protein phosphatase 6 (Homo sapiens) (UniProt Q16828); assay: as above; conditions: HeLa MKP-3 transfected, phospho-Erk imaging KS statistic; at 10 µM; stronger effect = higher value; cells stimulated with TPA for 15 min
[5] = molecular target: Voltage-gated potassium channel subunit beta-2 (Rattus norvegicus) (UniProt P62483); assay: KvBeta enzyme negative modulators, primary screen, biochemical, NADPH fluorescence (AID 622;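 active means fluorescence slope higher than the sample average by over 3 SD, cut at about -0.22 in these data, passing the limit was not always enough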;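 further: slope of raw intensity against log time taken from 70 to 1610 s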); conditions: recombinant KvBeta, 4-cyanobenzaldehyde reduction, at 10 µM, stronger effect = higher value
[6] = molecular target: Voltage-gated potassium channel subunit beta-2 (Rattus norvegicus) (UniProt P62483); assay: KvBeta positive modulators, primary screen, biochemical, NADPH fluorescence (AID 623;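 active means NADPH fluorescence slope more negative than the mean of all samples by about 3 SD, 99.7% confidence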;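 further: fluorescence intensity change per second fitted from 20 to 320 s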); conditions: Recombinant KvBeta, NADPH fluorescence decrease slope, 10 min; at 10 µM; stronger effect = lower value
[7] = molecular target: Alpha-2C adrenergic receptor (Homo sapiens) (UniProt P18825); assay: modulators of alpha2C/GIRK thallium flux, primary screen, cell-based, HEK293 alpha2C/GIRK1/2 (AID 624;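 active means fluorescence slope after compound addition differing from the mean of all screened samples at 99.7% confidence, in either direction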;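 further: slope of fluorescence ratio to pre-addition baseline per second over 15 to 24 s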); conditions: thallium flux BTC fluorescence, at 10 µM, actives lie on both sides
[8] = inhibitors of larval lipid processing in zebrafish, primary screen, whole organism, PED6 fluorescence, gall bladder and intestine (AID 686); conditions: Zebrafish larvae PED6 lipid processing, fluorescence scoring; screened at 20 µM (by protocol);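 further: larvae 5 to 7 days old with five fish per well; signal comes from phospholipase A2 cleavage of quenched PED6 carried via bile; overnight exposure to compound and PED6 before scoring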
Outline: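 Test system – live zebrafish larvae aged 5-7 days, whole organism · Buffer or medium – E3 fish medium · Reagent – quenched phospholipase substrate PED6, 100 nM final, ingested by larvae · Doses – 20 µM single dose · Incubation – overnight compound and PED6 incubation · Technique – visual fluorescence microscopy scoring of gall bladder, gut · Read-out basis – visual per-well fluorescence inhibition score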

[9] = inhibitors of Chlamydomonas gravitaxis, primary screen, whole organism, Chlamydomonas reinhardtii, WT vs cilia-less mutant, absorbance, 96-well (AID 463189;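 active means inhibition at or above 50% relative to wild type and mutant plate controls; inactive means inhibition below 50%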;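 further: 0% = wild type cc124 cells in DMSO and 100% = ciliumless bld1 mutant cells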); conditions: OD600 absorbance, 2 days, at 10 µM, stronger effect = higher value
[10] = measured here: cell density z-score
[11] = measured here: nuclear c-Myc green intensity z-score
[12] = measured here: nuclear pErk red intensity z-score, stronger effect = higher value

Sequence of Alpha-2C adrenergic receptor (Homo sapiens) (P18825 whole entry, looked up): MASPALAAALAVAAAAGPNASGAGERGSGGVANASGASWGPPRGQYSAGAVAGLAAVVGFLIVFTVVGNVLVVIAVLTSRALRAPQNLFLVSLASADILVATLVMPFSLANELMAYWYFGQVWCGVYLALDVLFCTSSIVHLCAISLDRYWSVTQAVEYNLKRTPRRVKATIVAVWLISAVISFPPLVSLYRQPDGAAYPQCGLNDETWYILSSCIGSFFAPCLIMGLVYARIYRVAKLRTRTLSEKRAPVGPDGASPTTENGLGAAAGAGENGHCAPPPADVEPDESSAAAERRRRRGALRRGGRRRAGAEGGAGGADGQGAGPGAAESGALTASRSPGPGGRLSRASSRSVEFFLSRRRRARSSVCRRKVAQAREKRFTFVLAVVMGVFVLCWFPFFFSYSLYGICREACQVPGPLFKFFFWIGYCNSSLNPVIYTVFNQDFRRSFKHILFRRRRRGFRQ
Sequence of Voltage-gated potassium channel subunit beta-2 (Rattus norvegicus) (P62483 whole entry, looked up): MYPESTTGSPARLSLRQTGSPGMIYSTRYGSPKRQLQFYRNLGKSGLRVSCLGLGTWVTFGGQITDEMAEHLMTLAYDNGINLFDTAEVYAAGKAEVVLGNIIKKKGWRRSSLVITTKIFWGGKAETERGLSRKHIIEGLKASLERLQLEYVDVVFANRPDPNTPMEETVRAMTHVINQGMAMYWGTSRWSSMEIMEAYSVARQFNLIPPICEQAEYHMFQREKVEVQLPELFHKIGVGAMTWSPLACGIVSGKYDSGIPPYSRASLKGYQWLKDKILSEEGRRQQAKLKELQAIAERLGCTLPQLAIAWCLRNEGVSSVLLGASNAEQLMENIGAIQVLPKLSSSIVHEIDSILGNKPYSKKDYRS
Sequence of Dual specificity protein phosphatase 6 (Homo sapiens) (Q16828 whole entry, looked up): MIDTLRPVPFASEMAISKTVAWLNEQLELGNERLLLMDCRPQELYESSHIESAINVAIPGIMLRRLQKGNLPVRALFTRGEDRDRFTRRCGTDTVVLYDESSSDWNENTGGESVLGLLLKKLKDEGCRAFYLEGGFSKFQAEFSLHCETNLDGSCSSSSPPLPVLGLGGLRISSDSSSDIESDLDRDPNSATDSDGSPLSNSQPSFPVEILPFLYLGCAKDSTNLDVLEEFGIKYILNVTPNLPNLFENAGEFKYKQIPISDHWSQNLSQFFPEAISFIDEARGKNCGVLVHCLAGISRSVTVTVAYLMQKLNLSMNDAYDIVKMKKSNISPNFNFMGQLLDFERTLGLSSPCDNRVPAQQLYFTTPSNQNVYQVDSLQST

| SMILES | cell count [1] | inhibition [1] | inhibition [2] | nuclei count [2] [%] | z-score [3, 10] | z-score [3, 11] | z-score [3, 12] | inhibition [4] | fluorescence slope [5] | NADPH fluorescence slope [6] | slope [7] | outcome [8] | inhibition [9] |
| --- | --- | --- | --- | --- | --- | --- | --- | --- | --- | --- | --- | --- | --- |
| c1ccc(OCc2nn3c(C4CCCCC4)nnc3s2)cc1 | 633 | -8.1% (inactive) | -110% (inactive) | 167 | -0.542 | -0.363 | 1.81 | -6.06% (inactive) | -0.434 (inactive) | -0.000186 (inactive) | 0.00482 (inactive) | inactive | -1.22% (inactive) |
| CC(C)C1C(C#N)=C(N)Oc2n[nH]c(C(C)(C)C)c21 (centres undefined) | 391 | -8.2% (inactive) | -118% (inactive) | 157 | 0.159 | 1.21 | -1.21 | -2.91% (inactive) | -0.429 (inactive) | -4.6e-05 (inactive) | 0.00626 (inactive) | inactive | -1.5% (inactive) |
| CC1(C(=O)O)CCC(C(=O)NC2CCCCCC2)C1(C)C (centres undefined) | 542 | -9.8% (inactive) | -131% (inactive) | 196 | 1.72 | -0.55 | -1.37 | 28.6% (inactive) | -0.513 (inactive) | -0.000107 (inactive) | 0.00621 (inactive) | inactive | 28.8% (inactive) |
| Cc1ccc(C(=O)C2=C(O)C(=O)N(c3ncccn3)C2c2cccc(Cl)c2)o1 (centres undefined) | 472 | -8.1% (inactive) | -43% (inactive) | 177 | 0.573 | 0.527 | -0.321 | 0.671% (inactive) | -0.287 (inactive) | -2.1e-05 (inactive) | 0.00586 (inactive) | inactive | 1.33% (inactive) |
| Cc1ccc(C2C(C(=O)c3cc4ccccc4o3)=C(O)C(=O)N2CCCN(C)C)cc1 (centres undefined) | 445 | -4.5% (inactive) | -30.5% (inactive) | 161 | -0.136 | -1.28 | 0.773 | -2.91% (inactive) | -0.414 (inactive) | -4.9e-05 (inactive) | 0.00603 (inactive) | inactive | -1.22% (inactive) |
| CCOC(=O)c1ccccc1OCc1cc(/C=N/n2cncn2)ccc1OC | 430 | -16.8% (inactive) | -87.5% (inactive) | 169 | 0.277 | 0.212 | -0.384 | -2.29% (inactive) | -0.358 (inactive) | 1.8e-05 (inactive) | 0.00447 (inactive) | inactive | -0.944% (inactive) |
| Cn1cc(Br)cc2nc(C(F)(F)F)nc1-2 | 534 | -11.2% (inactive) | -143% (inactive) | 133 | 0.955 | -1.14 | -0.53 | 29.7% (inactive) | -0.532 (inactive) | -2.5e-05 (inactive) | 0.00656 (inactive) | inactive | 20% (inactive) |
| CCCCCNC(=O)c1c(N)n(/N=C/c2ccco2)c2nc3ccccc3nc12 | 351 | -5.8% (inactive) | -71.9% (inactive) | 147 | 1.49 | -0.91 | -0.977 | 17.4% (inactive) | -0.416 (inactive) | -0.000149 (inactive) | 0.00624 (inactive) | inactive | 14.7% (inactive) |
| c1csc(Cc2nn3c(-c4ccncc4)nnc3s2)c1 | 669 | -1.9% (inactive) | -17.9% (inactive) | 159 | 0.0409 | 0.511 | -0.101 | -6.06% (inactive) | -0.412 (inactive) | -0.000115 (inactive) | 0.00514 (inactive) | inactive | 8.13% (inactive) |
| COCCOC(=O)c1c(C)nc(SCC(=O)Nc2ccc(C)cc2)c(C#N)c1-c1ccco1 | 403 | 0.9% (inactive) | -123% (inactive) | 124 | 1.33 | 0.851 | -1.03 | -2.59% (inactive) | -0.446 (inactive) | -8.7e-05 (inactive) | 0.00716 (inactive) | inactive | 7.49% (inactive) |
| C=CCn1c(SCc2c(F)c(F)c(F)c(F)c2F)nc(O)cc1=O | 615 | -1.1% (inactive) | -11.1% (inactive) | 149 | 1.68 | -0.511 | 0.131 | 7.83% (inactive) | -0.502 (inactive) | -0.00012 (inactive) | 0.00491 (inactive) | inactive | 8.12% (inactive) |
| CC1(c2ccco2)NC(=O)NC1=O (centres undefined) | 665 | -2.9% (inactive) | -112% (inactive) | 160 | -0.981 | -0.00713 | 0.00425 | -3.98% (inactive) | -0.492 (inactive) | -0.00016 (inactive) | 0.00442 (inactive) | inactive | -5.4% (inactive) |
| O=CN1CCN(C(=O)CN2C(=O)c3ccccc3C2=O)CC1 | 359 | -7.2% (inactive) | -43.3% (inactive) | 161 | 0.687 | -0.0272 | -1.29 | 11.4% (inactive) | -0.452 (inactive) | -0.000158 (inactive) | 0.00499 (inactive) | inactive | 15.5% (inactive) |
